Compounds with a hit are over-represented: about 1.6% of the library has one in this group of screens.
ATG4B inhibitor: inhibitors of human ATG4B cysteine protease | ATG4B cleavage of LC3-PLA2, NBD-HPC fluorescence, 1 h | inhibition, % at 8.33 µM | 340,000 compounds, 0.51% hits; in the data active means inhibition above about 40%
Target sequence (Q9Y4P1 whole entry, looked up): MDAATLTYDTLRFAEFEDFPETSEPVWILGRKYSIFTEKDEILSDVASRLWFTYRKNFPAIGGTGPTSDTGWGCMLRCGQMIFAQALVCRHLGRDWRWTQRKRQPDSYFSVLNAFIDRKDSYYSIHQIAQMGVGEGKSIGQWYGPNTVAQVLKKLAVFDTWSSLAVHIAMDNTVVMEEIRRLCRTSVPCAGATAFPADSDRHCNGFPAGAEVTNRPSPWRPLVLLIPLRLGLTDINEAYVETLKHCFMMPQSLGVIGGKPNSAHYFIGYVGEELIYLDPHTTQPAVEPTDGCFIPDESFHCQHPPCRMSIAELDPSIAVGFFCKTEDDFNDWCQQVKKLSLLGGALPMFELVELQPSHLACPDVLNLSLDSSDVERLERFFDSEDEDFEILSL
PKA-R2B act: activators of human PKA-R2B complex. PKA-R2B holoenzyme dissociation, Cy5-IP20 fluorescence polarization; R2B truncated from residue 108, S112A mutant; 0% DMSO only, 100% 113 µM cGMP. activation, % at 11.4 µM. P22694+P31323. 340,000 compounds, 0.079% hits;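 active means activation above a cutoff set at the mean over all compounds plus 3 SD, cut at about 18% in these data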;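 further: higher means more holoenzyme dissociation and a rise in polarization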
PfGluPho inh: PfG6PD (Plasmodium falciparum) enzyme inhibition; PfGluPho enzyme, NADPH resazurin-diaphorase fluorescence; inhibition, % at 20 µM; 350,000 compounds, 0.78% hits;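 active means inhibition reaching at least a set limit at 20 µM in the primary screen, cut at about 59% in these data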;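 further: 0% = DMSO wells with substrate and 100% = DMSO wells lacking glucose-6-phosphate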
HKDC1 inhibitor: HKDC1 (human) hexokinase inhibition; inhibition, % at 20 µM; recombinant HKDC1, G6PDH/diaphorase resazurin coupled fluorescence; 340,000 compounds, 0.16% hits; Q2TB90;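 active means inhibition above about 35% when tested at 20 µM, limit read from the data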;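 further: plate controls were DMSO wells with enzyme for no effect and DMSO wells lacking enzyme for full effect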
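Material: recombinant HKDC1 hexokinase; Amount: HKDC1 at 5 µg/mL; Medium: Tris pH 8.0 buffer with MgCl2, Tween-20, BSA, BME; Schedule: 90 min reaction incubation at room temperature, dark; Technique: coupled resazurin fluorescence, excitation 525 nm, emission 613 nm.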
PKA-R1A act: PKA-R1A complex activation; activation, % at 11.4 µM; 340,000 compounds, 0.083% hits; PKA-R1A dissociation, Cy5-IP20 fluorescence polarization; scaled: DMSO 0%, 113 µM cGMP 100%;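 active means percent activation above the mean of all tested compounds plus 3 SD, cut at about 19% in these data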;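 further: higher means more PKAc released from R1A so a rise in polarization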
T cell modulator: T cell immune modulation candidate | response (vesicle binding), % at 7 µM | 2C CD8+ T cell-vesicle binding, flow cytometry; hits give low values | 330,000 compounds, 0.068% hits | AID 2052;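 active means response, share of CD8 T cells binding vesicles, and their 90th percentile fluorescence all below set limits, cut at about 80% in these data, passing the limit was not always enough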;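 further: values below 100% mean blocked vesicle binding to the CD8+ T cells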
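Assay system – 2C mouse CD8+ T cells · Also added – QL9-loaded Drosophila micro-vesicles · Timing – Cell–vesicle co-incubation 1.5 h at 37 °C, staining 20 min on ice · Signal – flow cytometry of vesicle-bound cells · Measure – percent CD8+ FL2 mean versus row control · Controls – Peptide-free naked vesicles (low) and QL9 vesicles with 0.7% DMSO vehicle (high)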
ATG4B conf: ATG4B (human) inhibition, single-dose confirmed; shares compounds with ATG4B inhibitor; ATG4B protease fluorescent substrate cleavage assay; inhibition, % at 8.33 µM; 320 compounds, 92% hits; AID 504757; in the data active means inhibition above about 39%
PLA2 ctr: PLA2 (human) inhibition in ATG4B counter-screen. purified PLA2, NBD-C6-HPC fluorescence, 45 min. shares compounds with ATG4B inhibitor. inhibition, % at 8.33 µM. 1,600 compounds, 66% hits. AID 588402; in the data active means inhibition above about 50%
Target sequence (P04054 whole entry, looked up): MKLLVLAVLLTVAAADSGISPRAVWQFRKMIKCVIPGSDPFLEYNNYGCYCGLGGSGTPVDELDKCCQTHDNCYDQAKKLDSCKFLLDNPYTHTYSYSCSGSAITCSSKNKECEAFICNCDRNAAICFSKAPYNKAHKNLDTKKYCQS
* = called active by the depositor.

Results for O=C1Nc2ccc(Cl)cc2C12Nc1ccccc1-c1nnc(SCc3ccccc3F)nc1O2 (stereo not drawn) ?
ATG4B inhibitor: 49.5*; PKA-R2B act: 5.5; PfGluPho inh: 11.9; HKDC1 inhibitor: 6.4; PKA-R1A act: -0.6; T cell modulator: 301.1; PLA2 ctr: 63.2*

What do the screens show for `Cc1onc(-c2ccccc2)c1CNC(=O)Nc1cccc(Cl)c1`?
ATG4B inhibitor: 46.0*; PKA-R2B act: -2.5; PfGluPho inh: 1.6; HKDC1 inhibitor: 0.6; PKA-R1A act: -3.0; T cell modulator: 423.7; ATG4B conf: 73.2*; PLA2 ctr: 44.5

What do the screens show for `Cc1c(C(=O)N(C)C2CC(C)(C)NC(C)(C)C2)oc2c(F)cccc12`?
ATG4B inhibitor: 20.4; PKA-R2B act: -2.7; PfGluPho inh: 0.8; HKDC1 inhibitor: -8.4; PKA-R1A act: -1.8; T cell modulator: 62.1

What do the screens show for `Cc1ccccc1N=C1NC(=O)/C(=C/c2cccn2-c2cccc(C(=O)O)c2)S1`?
ATG4B inhibitor: 43.5*; PfGluPho inh: -28.6; HKDC1 inhibitor: 14.4; ATG4B conf: 58.6*; PLA2 ctr: 5.2

What do the screens show for `Cc1nn(C)c(C(=O)Sc2cccc(Cl)c2)c1[N+](=O)[O-]`?
ATG4B inhibitor: -1.6; PKA-R2B act: 6.4; PfGluPho inh: 24.1; HKDC1 inhibitor: 2.6; PKA-R1A act: -11.6; T cell modulator: 464.3

How did CCOC(=O)c1ccc(N=C2SC(C(=O)Nc3ccc(C(=O)O)cc3)CC(=O)N2Cc2cccs2)cc1 (stereo not drawn) do in these assays?
ATG4B inhibitor: 55.4*; PKA-R2B act: -12.0; PfGluPho inh: 10.5; HKDC1 inhibitor: -7.1; PKA-R1A act: 5.7; T cell modulator: 297.4; PLA2 ctr: 55.2*

What do the screens show for `COc1ccc(C(=O)On2c(-c3ccc(Br)cc3)nc3ccccc3c2=O)cc1`?
ATG4B inhibitor: 55.9*; PKA-R2B act: -2.2; PfGluPho inh: -12.2; HKDC1 inhibitor: 1.8; PKA-R1A act: -8.3; T cell modulator: 150.9; PLA2 ctr: 65.5*

How did COc1ccc(/C=C2/C(=O)N(c3nc4ccccc4s3)N=C2CSc2ccc(Cl)cc2)cc1 do in these assays?
ATG4B inhibitor: 56.3*; PKA-R2B act: -4.2; PfGluPho inh: 23.9; HKDC1 inhibitor: 23.6; PKA-R1A act: -2.1; T cell modulator: 0.0; PLA2 ctr: 42.9

How did COc1cccc(CCNC(=O)CCc2nnc(-c3cc(C)oc3C)o2)c1 do in these assays?
ATG4B inhibitor: -1.1; PKA-R2B act: 10.4; PfGluPho inh: -7.1; HKDC1 inhibitor: 2.2; PKA-R1A act: 3.0; T cell modulator: 243.0

Results for COc1cc(OC)cc(-c2nc3ccccc3c(=O)n2OC(=O)c2ccc(Br)cc2)c1 ?
ATG4B inhibitor: 54.9*; PKA-R2B act: 9.6; PfGluPho inh: -34.6; HKDC1 inhibitor: 28.8; PKA-R1A act: -6.3; T cell modulator: 467.4; ATG4B conf: 29.8; PLA2 ctr: 28.9

How did Cc1sc2nc(C3CC3)nc(N3CCN(C(=O)c4ccc(Cl)cc4)CC3)c2c1C do in these assays?
ATG4B inhibitor: 50.1*; PKA-R2B act: -6.4; PfGluPho inh: -2.1; HKDC1 inhibitor: 3.7; PKA-R1A act: 8.3; T cell modulator: 188.9; PLA2 ctr: 68.9*

Results for O=C(Nc1scc(-c2ccccc2)c1C(=O)O)c1ccccc1F ?
ATG4B inhibitor: 29.3; PKA-R2B act: -2.9; PfGluPho inh: 31.9; HKDC1 inhibitor: -1.6; PKA-R1A act: 2.1; T cell modulator: 264.2

How did O=C(NC1CCN(Cc2ccccc2)CC1)c1ccccc1OCc1ccccc1 do in these assays?
ATG4B inhibitor: 56.0*; PKA-R2B act: -9.8; PfGluPho inh: -0.7; HKDC1 inhibitor: -1.6; PKA-R1A act: -2.7; T cell modulator: 220.0; PLA2 ctr: 62.3*

How did Cc1ccc(NC(=O)CSC(C)C(=O)OCc2cc(=O)oc3cc(O)ccc23)cc1 (stereo not drawn) do in these assays?
PKA-R2B act: -5.2; PfGluPho inh: -10.7; PKA-R1A act: -0.5

Results for N#Cc1ccc(OCc2nnc(SCC(=O)c3ccccc3)n2-c2ccccc2)cc1 ?
ATG4B inhibitor: 46.1*; PKA-R2B act: -12.4; PfGluPho inh: 5.7; HKDC1 inhibitor: -3.7; PKA-R1A act: -18.2; T cell modulator: 389.4; PLA2 ctr: 56.7*

How did CN1C(=O)C(c2nnc(Nc3cccc4ccccc34)s2)C2CC1(C)Oc1ccccc12 (stereo not drawn) do in these assays?
ATG4B inhibitor: 88.8*; PKA-R2B act: 2.7; PfGluPho inh: 3.8; HKDC1 inhibitor: -2.8; PKA-R1A act: -4.4; T cell modulator: 536.4; PLA2 ctr: 91.1*

What do the screens show for `O=C(NC1CCCCCC1)c1c(O)nc2sccn2c1=O`?
ATG4B inhibitor: -11.2; PKA-R2B act: -5.9; PfGluPho inh: -1.1; HKDC1 inhibitor: -3.4; PKA-R1A act: 2.8; T cell modulator: 245.3

How did Cc1ccc(C(=O)Nc2nc(-c3ccco3)c(-c3ccco3)s2)o1 do in these assays?
ATG4B inhibitor: 40.4*; PKA-R2B act: 10.8; PfGluPho inh: 43.6; HKDC1 inhibitor: 17.7; PKA-R1A act: 4.9; ATG4B conf: 64.0*; PLA2 ctr: 47.3

What do the screens show for `COCCn1c(SCC(=O)NCCc2ccc(OC)c(OC)c2)nc2c([nH]c3ccccc32)c1=O`?
ATG4B inhibitor: -5.2; PKA-R2B act: 4.7; PfGluPho inh: -11.4; HKDC1 inhibitor: -5.7; PKA-R1A act: -4.4; T cell modulator: 150.5

Results for Oc1ccc(/C=N/N(Cc2ccccc2)c2ccccc2)c(O)c1O ?
ATG4B inhibitor: 56.2*; PKA-R2B act: -14.2; PfGluPho inh: 23.4; HKDC1 inhibitor: 19.1; PKA-R1A act: -24.5; PLA2 ctr: 75.2*

Results for CN1CCC(C(=O)N2CCCC(C(=O)c3ccc4c5c(cccc35)CC4)C2)CC1 (stereo not drawn) ?
ATG4B inhibitor: 17.4; PKA-R2B act: -2.0; PfGluPho inh: -3.7; HKDC1 inhibitor: -5.0; PKA-R1A act: 1.1; T cell modulator: 176.8

How did CCNc1ccc(Br)cc(C(=O)/C=C/c2ccccc2Cl)c1=O do in these assays?
ATG4B inhibitor: 51.4*; PKA-R2B act: -2.2; PfGluPho inh: 40.7; HKDC1 inhibitor: 20.3; PKA-R1A act: -9.1; T cell modulator: 368.3; PLA2 ctr: -6.7
